A selection: hits, their analogues and other compounds. The true share with any hit is near 2.7%.
Wee1 stabilizer: blocks degradation of human Wee1 kinase | P30291 | HeLa Luc-Wee1K328M stability, luciferase luminescence; 100% = proteasome inhibitor MG132 effect | reporter increase, % at 5 µM | 220,000 compounds, 1.2% hits | AID 1321;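 active = activation above the mean of all tested compounds plus 3 SD, set per screening run, cut at about 8.8% in these data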;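 also: cells exposed to compound for 20 h before luminescence read; 0% = DMSO alone and 100% = MG132 at 30 µM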
Target sequence (P30291 whole entry K328M): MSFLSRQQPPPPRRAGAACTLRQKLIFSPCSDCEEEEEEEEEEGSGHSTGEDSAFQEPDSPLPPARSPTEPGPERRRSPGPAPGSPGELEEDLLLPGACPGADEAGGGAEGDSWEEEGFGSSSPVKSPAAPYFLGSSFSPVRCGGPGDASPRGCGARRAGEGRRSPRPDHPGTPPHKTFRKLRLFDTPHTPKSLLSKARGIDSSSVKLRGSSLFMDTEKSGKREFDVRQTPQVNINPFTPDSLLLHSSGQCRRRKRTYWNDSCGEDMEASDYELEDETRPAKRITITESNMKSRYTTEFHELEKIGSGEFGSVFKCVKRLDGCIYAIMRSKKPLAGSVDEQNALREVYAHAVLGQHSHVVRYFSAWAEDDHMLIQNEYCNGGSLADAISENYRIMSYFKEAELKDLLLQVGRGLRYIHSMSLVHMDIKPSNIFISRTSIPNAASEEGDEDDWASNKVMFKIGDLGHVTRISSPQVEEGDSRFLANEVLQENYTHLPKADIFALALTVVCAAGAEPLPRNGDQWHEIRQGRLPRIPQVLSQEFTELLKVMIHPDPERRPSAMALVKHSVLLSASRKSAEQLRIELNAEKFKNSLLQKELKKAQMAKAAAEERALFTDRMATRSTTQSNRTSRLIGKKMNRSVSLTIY
Hck-Nef inh: human Hck-Nef kinase inhibition; AID 463187; inhibition, % at 20 µM; 220,000 compounds, 0.68% hits; Recombinant Hck-YEEI plus Nef, Z-Lyte FRET kinase assay;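 active = Hck-Nef kinase inhibition above about 50%, limit read from the data; inactive = inhibition below that limit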;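 also: 0% = DMSO with Hck plus Nef and 100% = Hck alone without Nef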
Tb hexokinase: blocks Trypanosoma brucei hexokinase 1 activity; 220,000 compounds, 0.11% hits; inhibition, % at 10 µM; recombinant TbHK1, G6PDH-coupled NADH A340; AID 1430;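 active = inhibition of 50% or more in the single-dose primary screen; inactive = inhibition below 50%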
14-3-3 Bad PPI: disrupts binding of bovine 14-3-3 zeta to phospho-Bad peptide. TR-FRET 14-3-3zeta/Dy647-pBad peptide displacement, 1 h. inhibition, % at 21.7 µM. 220,000 compounds, 0.71% hits. AID 781;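 active = inhibition above about 70%, limit read from the data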;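 also: 0% = full 14-3-3 plus peptide FRET controls and 100% = background without 14-3-3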
Mdm2 ligase inh: inhibitors of human Mdm2 E3 ubiquitin ligase; Q00987; signal enhancement, % at 5 µM; 210,000 compounds, 0.11% hits; cell-based MDM2 ubiquitination luciferase reporter, 2 h; 0 = plate control, 100 = twice control, blank-subtracted; AID 1230;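 active = signal enhancement of 30% or more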;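 also: luminescence tracks abundance of the self-degrading MDM2-luciferase fusion protein; higher signal means inhibition of MDM2 E3 ligase activity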
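Assay system: stable mammalian line carrying autodegrading MDM2–luciferase fusion reporter; Input: 2000 cells in each well; Compound dosing: single-point 5 µM; Schedule: 2 h compound exposure at 37 °C; Signal: SteadyLite luciferase luminescence after 15 min room-temperature reagent incubation; Evaluation: % luminescence enhancement versus blank-corrected plate control mean; Benchmarks: plate controls and plate blanks.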
Hck Nef conf: Hck-Nef kinase inhibition, confirmation; shares compounds with Hck-Nef inh; Recombinant Hck-YEEI:Nef, Z-Lyte FRET kinase assay; calls only at 10 µM; 1,300 compounds, 28% hits; AID 463188;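 active = average inhibition of at least 50%, with Z-scores no higher than 3 in both the phospho-tyrosine peptide and fluorescence counterscreens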
* = called active by the depositor; i = inactive; x = not tested or not shown; + = active, no number; [ ] = dose if it differs, or a comment.

SMILES	Wee1 stabilizer	Hck-Nef inh	Tb hexokinase	14-3-3 Bad PPI	Mdm2 ligase inh	Hck Nef conf
O=C(CCNC(=O)c1ccc(Cl)cc1)Nc1c(F)c(F)cc(F)c1F	2.1	5.2	-2.1	-6.3	2.8	x
O=C(CSCc1ccc(Cl)cc1)Nc1ccc(-c2nnc(-c3ccccc3)o2)cc1	-1.1	91.1*	-11.6	63.7	-12.3	i
Cc1ccc(C(=O)Nc2cccc(C(F)(F)F)c2)cc1Nc1ncnc2nc[nH]c12	x	55.2*	-8.8	-16.3	4.2	i
CCN1CCN(Cc2ccc(NC(=O)c3ccc(C)c(NC(=O)c4cc(-c5ccc(Br)cc5)n[nH]4)c3)cc2C(F)(F)F)CC1	x	95.9*	1.1	-16.7	16.1	+
COc1ccc2c(c1)CC/C(=C/c1ccco1)C2=O	7.4	11.6	-22.1	3.3	-25.0	x
CC1=NNC(=O)/C1=C\c1cn(-c2ccccc2)nc1-c1ccc(Cl)cc1	3.5	59.9*	-10.7	-14.9	-4.6	+
O=S(=O)(Nc1ccc(-c2nc3cccnc3s2)cc1)c1cc(F)ccc1F	-2.2	115.3*	-28.0	3.6	-12.7	x
O=C(COc1ccccc1)Nc1nccs1	9.6*	11.5	-0.3	3.6	-28.0	x
Cc1ccc2nc(-c3ccc(-c4ccccn4)s3)cn2c1	6.2	37.5	-41.7	-1.1	-40.0	x
COc1ccccc1C(=O)Nc1ccc(-c2nnn(CC(=O)NCc3ccco3)n2)cc1	2.3	50.9*	-27.0	48.0	x	i
Oc1ccc(/C=N/NC(=S)Nc2cccnc2)c(O)c1O	2.5	100.0*	43.4	72.2*	x	+
O=C(Cn1c2ccc(F)cc2c2nc3n(c(=O)c21)CCS3)Nc1ccccc1F	1.3	28.9	-11.8	26.1	6.0	x
O=C1C(=Cc2ccco2)C(=O)c2ccccc21	-2.3	8.8	4.7	-25.0	-3.0	x
Oc1cccc(Nc2nc(O)c(/C=C3\C=Nc4ccccc43)s2)c1	4.8	88.2*	-6.2	73.1*	2.8	+
COC(=O)c1c(NC(=O)COC(=O)c2ccc(NC(=O)CC#N)cc2)sc2c1CCCCC2	1.8	113.0*	6.8	13.0	-11.0	+
Cc1cc(C)nc(-n2nc(C)c(C3(O)C(=O)Nc4ccccc43)c2N)n1 (stereo not given)	2.9	0.3	-5.8	-7.7	-11.9	x
COc1ccc(/C=N/n2c(C)nc3c([nH]c4ccccc43)c2=O)cc1CN1CCCC(C)(C)C1	-3.4	55.6*	-29.4	-5.4	-11.5	i
Cc1cccn2c(=O)c3cc(C#N)c(=N)n(Cc4ccncc4)c3nc12	-1.3	-0.7	-1.1	5.1	-6.9	x
O=C1NN(c2ccccc2)C(=O)/C1=C\c1ccc(-c2cc([N+](=O)[O-])ccc2O)o1	-4.3	75.5*	-12.7	14.8	-4.2	+
CC[n+]1ccc(C(=O)NCc2ccccc2)cc1	2.2	-0.9	-0.3	-10.8	-3.0	x
CCOc1cc(C(=O)Nn2cnnc2)cc(OCC)c1OCC	8.9*	-2.5	-0.9	1.8	-3.9	x
C=CCC1(O)CC(c2ccco2)NC(c2ccco2)C1CCC (stereo not given)	1.3	2.0	-6.3	79.4*	-6.5	x
O=C(/C=C/c1ccncc1)c1ccc(NC(=O)c2ccccc2F)cc1	0.5	7.3	-13.4	68.1	-7.5	x
CC(C)Cn1c(N)c(C(=O)COC(=O)c2cc(-c3ccco3)nc3ccccc23)c(=O)n(C)c1=O	2.0	4.8	-7.7	2.9	-3.8	x
O=C(O)/C=C/C(=O)Nc1ccc2c(c1)C(=O)c1ccccc1C2=O	9.9*	13.7	-11.0	13.6	-7.8	x
SMILES	Wee1 stabilizer	Hck-Nef inh	Tb hexokinase	14-3-3 Bad PPI	Mdm2 ligase inh	Hck Nef conf
CCc1cc2c(=O)c(-c3nc4ccccc4n3C)c(C)oc2c(CN(CC)CC)c1O	-0.4	-0.4	-33.9	-3.6	-5.3	x
COc1ccc(CCn2c(-c3ccccc3)nc3c(c(=O)c4ccccc4n3C)c2=O)cc1	-3.5	2.8	-6.3	-3.8	4.3	x
O=C(Nc1cccc(-c2nc3cccnc3s2)c1)C1c2ccccc2Oc2ccccc21	-1.8	102.1*	-26.1	90.9*	x	+
O=C1/C(=C/C=C/c2ccco2)SC(=S)N1c1ccc(O)cc1	-2.4	97.7*	16.7	62.8	-12.6	+
Cc1ccc(CNc2ncccc2-c2nc3cc(Cl)ccc3o2)cc1	-0.5	65.9*	-5.4	4.4	0.0	+
N#C/C(=C\c1coc2ccc(O)cc2c1=O)C(=O)Nc1nc2ccccc2s1	0.9	63.7*	-8.3	43.1	x	i
COc1ccc(Nc2nc(-c3ccccc3)c3ccccc3n2)cc1	4.0	1.0	-8.2	-1.6	-9.5	x
COc1cc(NC(=S)Nc2cccc(C)n2)cc(OC)c1OC	-1.4	96.7*	10.3	-13.5	-15.5	i
CN(/N=C/c1ccc(O)cc1O)c1ncc(C(F)(F)F)cc1Cl	1.3	21.2	-26.7	-15.8	-8.4	x
O=C(Cc1ccccc1)NC(NCCc1ccccc1)C(Cl)(Cl)Cl (stereo not given)	-1.6	1.8	4.2	2.6	-14.0	x
COCCNC(=O)/C(C#N)=C1\N=C(N)c2ccccc21	-2.3	53.4*	4.9	4.3	-0.1	i
N#Cc1cc2c(=O)n3ccccc3nc2n(CCCn2ccnc2)c1=N	-1.3	55.4*	-3.6	x	-12.8	i
N#Cc1ccccc1NC(=O)CSc1nnc(-c2ccccc2)n1-c1ccccc1	2.2	2.1	0.3	-6.5	-11.3	x
Cn1c2ccccc2n2c(=O)c(Cl)c(-c3ccccc3)c(C#N)c12	-2.1	2.4	15.7	6.7	-14.7	x
CCCc1cc(=O)[nH]c(SCC(=O)c2cc(C)n(C(C)COC)c2C)n1 (stereo not given)	-3.1	-1.0	-4.7	-17.5	-13.1	x
Cc1ccc(C2=NC(=O)/C(=C/c3cc(O)c(O)c(Br)c3)S2)cc1	2.9	50.1*	11.5	28.8	-5.5	+
O=C1c2ccccc2C(=O)C1c1ccnc2ccccc12	10.5*	10.2	-3.1	62.4	-74.3	x
Cc1nn(-c2ccccc2)c(C)c1C(=O)NNC(=O)C(F)(F)F	-1.2	11.6	-8.2	-2.8	-7.2	x
COc1ccc(S(=O)(=O)N(Cc2ccccc2)Cc2nc3ccccc3c(=O)[nH]2)cc1	1.2	0.2	0.1	7.1	-17.0	x
CC1(C)Cc2c(C#N)c(NCCN3CCOCC3)nc(-c3ccco3)c2CO1	3.2	11.5	-9.6	16.9	2.0	x
Cc1noc2ncnc(Oc3ccccc3Cl)c12	0.2	-0.7	1.4	-1.3	-3.4	x
CCC(Sc1nc2ccccc2c2nc3ccccc3n12)C(=O)NCc1ccco1 (stereo not given)	-0.3	70.0*	-14.1	77.7*	-37.4	+
COc1ccc(CC(=O)NNS(=O)(=O)c2ccccc2)cc1OC	2.0	18.8	4.3	5.7	-6.2	x

Source: PubChem BioAssay (several laboratories)
